# Assay results of several laboratories.
# Each line is one published result; the experiments were not run side by side.
# SLC6A3: Sodium-dependent dopamine transporter (SLC6A3, Homo sapiens, UniProt Q01959)
# CHEK1: Serine/threonine-protein kinase Chk1 (CHEK1, Homo sapiens, UniProt O14757)
# FGFR2: Fibroblast growth factor receptor 2 (FGFR2, Homo sapiens, UniProt P21802)
Structure (SMILES),target,observed,action,technique,pH,IC50
Clc1ccc(C(c2ccccc2)c2nnnn2CCCCN2CCN(CCCc3ccccc3)CC2)cc1 (centres unmarked),SLC6A3,transporter uptake,inhibitor,,,415 nM
C/C(=N\O)c1ccc(-c2ccc(O)c(C)c2)c(Cl)c1O,"Solute carrier family 2, facilitated glucose transporter member 1 (SLC2A1, Homo sapiens, UniProt P11166)",transporter uptake,inhibitor,radiometric,,11100 nM
O=C(O)c1cnn2c(-c3cccc(C(F)(F)F)c3)ccnc12,"Toll-like receptor 8 (TLR8, Homo sapiens, UniProt Q9NR97)",reporter gene,,,,> 20000 nM
CC(=O)SCCNC(=O)CCNC(=O)[C@H](O)C(C)(C)COP(=O)(O)OP(=O)(O)OC[C@H]1O[C@@H](n2cnc3c(N)ncnc32)[C@H](O)[C@@H]1OP(=O)(O)O,"Pantothenate kinase 3 (PANK3, Homo sapiens, UniProt Q9H999)",enzyme activity,inhibitor,,,170 nM
CN1C(=O)c2c(nn(Cc3ccc(-c4cccc(F)n4)cc3)c2Nc2ccccc2)N2C1=N[C@@H]1CCC[C@@H]12,"Dual specificity calcium/calmodulin-dependent 3',5'-cyclic nucleotide phosphodiesterase 1C (PDE1C, Homo sapiens, UniProt Q14123)",enzyme activity,inhibitor,radiometric,,0.053 nM
O=C1CSC(=S)N1NC(=S)SSC(=S)NN1C(=O)CSC1=S,"Tyrosine-protein phosphatase non-receptor type 22 (PTPN22, Homo sapiens, UniProt Q9Y2R2)",enzyme activity,inhibitor,fluorescence,pH 6.5,3000 nM
O=C(O)C1=CCCN(CCON=C(c2ccccc2)c2ccccc2)C1,"Sodium- and chloride-dependent GABA transporter 1 (Slc6a1, Rattus norvegicus, UniProt P23978)",ligand displacement,,radioligand,,210 nM
COc1cc(-c2ccc3c(c2)Nc2ccc(CC(=O)NC(CO)c4ccccc4)cc2NC3=O)ccc1[N+](=O)[O-] (centres unmarked),CHEK1,enzyme activity,inhibitor,,,26.9 nM
Cc1ccc(NC(=O)c2ccc(C)c(C(F)(F)F)c2)cc1C#Cc1nn(C2CCC(O)CC2)c2ncnc(N)c12 (centres unmarked),FGFR2,enzyme activity,inhibitor,radiometric,,40 nM
COc1cc(O)c(C(CC(=O)N2CCCC2)c2ccc3c(c2)OCO3)c(OC)c1 (centres unmarked),"Nuclear receptor ROR-gamma (Mus musculus, UniProt P51450)",reporter gene,,,,> 50000 nM
CC(C)(C)OC(=O)NCCCCOc1ccc(Cl)cc1NC(=O)Nc1cnc(C#N)cn1,CHEK1,enzyme activity,inhibitor,,,8370 nM
N=C(NCCCSC[C@H]1O[C@@H](n2cnc3c(NCCCc4ccccc4)ncnc32)[C@H](O)[C@@H]1O)NC1CC1,"Protein arginine N-methyltransferase 1 (PRMT1, Homo sapiens, UniProt Q99873)",enzyme activity,inhibitor,fluorescence,,1180 nM
COc1cc(-c2ccc3c(c2)Nc2ccc(OCCN4CCOCC4)cc2NC3=O)ccc1[N+](=O)[O-],CHEK1,enzyme activity,inhibitor,,,24.5 nM
Clc1ccc(C(c2ccccc2)c2nnnn2CCCCN2CCN(CC=Cc3ccccc3)CC2)cc1 (centres unmarked),SLC6A3,transporter uptake,inhibitor,,,412 nM
CCn1ncc2c1-c1cnc(N)c(c1)O[C@H](C)c1cc(F)ccc1-c1nn(C)nc1C2,"Leukocyte tyrosine kinase receptor (LTK, Homo sapiens, UniProt P29376)",enzyme activity,inhibitor,radiometric,,5.8 nM
CSc1ccc(/C=C2/C(C)=C(CC(=O)O)c3cc(F)ccc32)cc1,"cAMP and cAMP-inhibited cGMP 3',5'-cyclic phosphodiesterase 10A (PDE10A, Homo sapiens, UniProt Q9Y233)",enzyme activity,inhibitor,,,> 100000 nM
CCOC(=O)CCCCCOc1ccc(Cl)cc1NC(=O)Nc1cnc(C#N)cn1,CHEK1,enzyme activity,inhibitor,,,380 nM
c1ccc(CCC2CCN(CCCCn3nnnc3C(c3ccccc3)c3ccccc3)CC2)cc1,SLC6A3,transporter uptake,inhibitor,,,383 nM
COc1cc(-c2ccc3c(c2)Nc2ccc(N)cc2NC3=O)ccc1[N+](=O)[O-],CHEK1,enzyme activity,inhibitor,,,16.6 nM
Cc1cc(Nc2cc(CN3CCOCC3)c3nc(C)c(Cc4ccc(Cl)cc4F)n3n2)n[nH]1,FGFR2,enzyme activity,inhibitor,TR-FRET,,32 nM
